Source: ChEMBL document CHEMBL2086318, “Synthesis and in vitro antimycobacterial activity of 2-methoxybenzanilides and their thioxo analogues” (Eur J Med Chem, 2012)
Converted amounts (≈) assume the structure as drawn.

Columns and labels:
Type in all cases: functional
[1] = system: Mycobacterium tuberculosis; assay: Antimycobacterial activity against Mycobacterium tuberculosis My 331/88 after 21 days by micromethod; details: My 331/88, 504 h
How it was run: (§1)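 MIC by micromethod at 37 °C, read after 14 and 21 days. Inocula were M. tuberculosis My 331/88 at 10^-3 dilution and M. avium My 330/88 at 10^-5 dilution. Compounds added in DMSO across 1000, 500, 250, 125, 62.5, 32, 16, 8, 4, 2, 1 and 0.5; isoniazid standard in sterile water. MIC taken as the lowest concentration inhibiting growth.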

Mycobacterium kansasii [2] = assay: Antimycobacterial activity against Mycobacterium kansasii My 6509/96 clinical isolate after 14 days by micromethod; details: My 6509/96, 336 h
Mycobacterium kansasii [3] = assay: Antimycobacterial activity against Mycobacterium kansasii My 235/80 after 21 days by micromethod; details: My 235/80, 504 h
Mycobacterium kansasii [4] = assay: Antimycobacterial activity against Mycobacterium kansasii My 6509/96 clinical isolate after 21 days by micromethod; details: My 6509/96, 504 h
[5] = system: Mycobacterium tuberculosis; assay: Antimycobacterial activity against Mycobacterium tuberculosis My 331/88 after 14 days by micromethod; details: My 331/88, 336 h; how it was run: as §1
Mycobacterium kansasii [6] = assay: Antimycobacterial activity against Mycobacterium kansasii My 235/80 after 14 days by micromethod; details: My 235/80, 336 h
Mycobacterium avium [7] = assay: Antimycobacterial activity against Mycobacterium avium My 330/88 after 14 days by micromethod; details: My 330/88, 336 h
Mycobacterium kansasii [8] = assay: Antimycobacterial activity against Mycobacterium kansasii My 235/80 after 7 days by micromethod; details: My 235/80, 168 h
Mycobacterium avium [9] = assay: Antimycobacterial activity against Mycobacterium avium My 330/88 after 21 days by micromethod; details: My 330/88, 504 h
Mycobacterium kansasii [10] = assay: Antimycobacterial activity against Mycobacterium kansasii My 6509/96 clinical isolate after 7 days by micromethod; details: My 6509/96, 168 h

SMILES	MIC [1] [µM]	MIC (Mycobacterium kansasii [2]) [µM]	MIC (Mycobacterium kansasii [3]) [µM]	MIC (Mycobacterium kansasii [4]) [µM]	MIC [5] [µM]	MIC (Mycobacterium kansasii [6]) [µM]	MIC (Mycobacterium avium [7]) [µM]	MIC (Mycobacterium kansasii [8]) [µM]	MIC (Mycobacterium avium [9]) [µM]	MIC (Mycobacterium kansasii [10]) [µM]
COc1ccc(Cl)cc1C(=S)Nc1cccc(C(F)(F)F)c1	16 (≈ 5.53 µg/mL)	16 (≈ 5.53 µg/mL)	16 (≈ 5.53 µg/mL)	16 (≈ 5.53 µg/mL)	16 (≈ 5.53 µg/mL)	16 (≈ 5.53 µg/mL)	32 (≈ 11.1 µg/mL)	8 (≈ 2.77 µg/mL)	32 (≈ 11.1 µg/mL)	8 (≈ 2.77 µg/mL)
COc1ccc(Cl)cc1C(=S)Nc1cccc([N+](=O)[O-])c1	250 (≈ 80.7 µg/mL)	250 (≈ 80.7 µg/mL)	250 (≈ 80.7 µg/mL)	250 (≈ 80.7 µg/mL)	250 (≈ 80.7 µg/mL)	250 (≈ 80.7 µg/mL)	250 (≈ 80.7 µg/mL)	62.5 (≈ 20.2 µg/mL)	250 (≈ 80.7 µg/mL)	62.5 (≈ 20.2 µg/mL)
COc1ccc(Cl)cc1C(=S)Nc1ccc(Cl)c(Cl)c1	8 (≈ 2.77 µg/mL)	125 (≈ 43.3 µg/mL)	62.5 (≈ 21.7 µg/mL)	125 (≈ 43.3 µg/mL)	8 (≈ 2.77 µg/mL)	62.5 (≈ 21.7 µg/mL)	32 (≈ 11.1 µg/mL)	32 (≈ 11.1 µg/mL)	62.5 (≈ 21.7 µg/mL)	62.5 (≈ 21.7 µg/mL)
COc1ccc(Cl)cc1C(=O)Nc1cccc(Cl)c1	250 (≈ 74 µg/mL)	250 (≈ 74 µg/mL)	250 (≈ 74 µg/mL)	250 (≈ 74 µg/mL)	250 (≈ 74 µg/mL)	250 (≈ 74 µg/mL)	250 (≈ 74 µg/mL)	62.5 (≈ 18.5 µg/mL)	250 (≈ 74 µg/mL)	125 (≈ 37 µg/mL)
O=C(Nc1cccc([N+](=O)[O-])c1)c1ccc(Cl)cc1O	8 (≈ 2.34 µg/mL)		16 (≈ 4.68 µg/mL)		8 (≈ 2.34 µg/mL)	16 (≈ 4.68 µg/mL)	16 (≈ 4.68 µg/mL)		16 (≈ 4.68 µg/mL)	
O=C(Nc1ccc(Br)cc1)c1ccc(Cl)cc1O	4 (≈ 1.31 µg/mL)		4 (≈ 1.31 µg/mL)		4 (≈ 1.31 µg/mL)	4 (≈ 1.31 µg/mL)	16 (≈ 5.23 µg/mL)		16 (≈ 5.23 µg/mL)	
COc1cc(Cl)ccc1C(=O)Nc1ccc([N+](=O)[O-])cc1	250 (≈ 76.7 µg/mL)	125 (≈ 38.3 µg/mL)	250 (≈ 76.7 µg/mL)	125 (≈ 38.3 µg/mL)	250 (≈ 76.7 µg/mL)	250 (≈ 76.7 µg/mL)	250 (≈ 76.7 µg/mL)	125 (≈ 38.3 µg/mL)	250 (≈ 76.7 µg/mL)	125 (≈ 38.3 µg/mL)
COc1cc(Cl)ccc1C(=O)Nc1cccc(Br)c1	250 (≈ 85.2 µg/mL)	125 (≈ 42.6 µg/mL)	125 (≈ 42.6 µg/mL)	125 (≈ 42.6 µg/mL)	250 (≈ 85.2 µg/mL)	125 (≈ 42.6 µg/mL)	125 (≈ 42.6 µg/mL)	125 (≈ 42.6 µg/mL)	125 (≈ 42.6 µg/mL)	125 (≈ 42.6 µg/mL)
O=C(Nc1ccc(C(F)(F)F)cc1)c1cc(Cl)ccc1O	2 (≈ 0.631 µg/mL)		1 (≈ 0.316 µg/mL)		2 (≈ 0.631 µg/mL)	1 (≈ 0.316 µg/mL)	8 (≈ 2.53 µg/mL)		8 (≈ 2.53 µg/mL)	
COc1ccc(Cl)cc1C(=O)Nc1cccc(C(F)(F)F)c1	16 (≈ 5.28 µg/mL)	4 (≈ 1.32 µg/mL)	16 (≈ 5.28 µg/mL)	16 (≈ 5.28 µg/mL)	4 (≈ 1.32 µg/mL)	4 (≈ 1.32 µg/mL)	125 (≈ 41.2 µg/mL)	4 (≈ 1.32 µg/mL)	125 (≈ 41.2 µg/mL)	4 (≈ 1.32 µg/mL)
O=C(Nc1cccc([N+](=O)[O-])c1)c1cc(Cl)ccc1O	8 (≈ 2.34 µg/mL)		8 (≈ 2.34 µg/mL)		8 (≈ 2.34 µg/mL)	8 (≈ 2.34 µg/mL)	16 (≈ 4.68 µg/mL)		16 (≈ 4.68 µg/mL)	
COc1cc(Cl)ccc1C(=O)Nc1ccc(Br)cc1	125 (≈ 42.6 µg/mL)	8 (≈ 2.72 µg/mL)	32 (≈ 10.9 µg/mL)	32 (≈ 10.9 µg/mL)	62.5 (≈ 21.3 µg/mL)	8 (≈ 2.72 µg/mL)	8 (≈ 2.72 µg/mL)	4 (≈ 1.36 µg/mL)	32 (≈ 10.9 µg/mL)	4 (≈ 1.36 µg/mL)
COc1ccc(Cl)cc1C(=S)Nc1ccc([N+](=O)[O-])cc1	32 (≈ 10.3 µg/mL)	250 (≈ 80.7 µg/mL)	250 (≈ 80.7 µg/mL)	250 (≈ 80.7 µg/mL)	32 (≈ 10.3 µg/mL)	250 (≈ 80.7 µg/mL)	250 (≈ 80.7 µg/mL)	125 (≈ 40.3 µg/mL)	250 (≈ 80.7 µg/mL)	125 (≈ 40.3 µg/mL)
COc1ccc(Cl)cc1C(=O)Nc1ccc(Br)cc1	16 (≈ 5.45 µg/mL)	62.5 (≈ 21.3 µg/mL)	62.5 (≈ 21.3 µg/mL)	62.5 (≈ 21.3 µg/mL)	16 (≈ 5.45 µg/mL)	62.5 (≈ 21.3 µg/mL)	16 (≈ 5.45 µg/mL)	62.5 (≈ 21.3 µg/mL)	32 (≈ 10.9 µg/mL)	32 (≈ 10.9 µg/mL)
O=C(Nc1ccc(Cl)cc1)c1ccc(Cl)cc1O	4 (≈ 1.13 µg/mL)		8 (≈ 2.26 µg/mL)		4 (≈ 1.13 µg/mL)	4 (≈ 1.13 µg/mL)	8 (≈ 2.26 µg/mL)		8 (≈ 2.26 µg/mL)	
NNC(=O)c1ccncc1 [ISONIAZID]	0.5 (≈ 0.0686 µg/mL)	4 (≈ 0.549 µg/mL)	250 (≈ 34.3 µg/mL)	4 (≈ 0.549 µg/mL)	0.5 (≈ 0.0686 µg/mL)	200 (≈ 27.4 µg/mL)	200 (≈ 27.4 µg/mL)	> 250	250 (≈ 34.3 µg/mL)	4 (≈ 0.549 µg/mL)
O=C(Nc1ccc([N+](=O)[O-])cc1)c1cc(Cl)ccc1O	8 (≈ 2.34 µg/mL)		4 (≈ 1.17 µg/mL)		4 (≈ 1.17 µg/mL)	4 (≈ 1.17 µg/mL)	8 (≈ 2.34 µg/mL)		8 (≈ 2.34 µg/mL)	
O=C(Nc1ccc(C(F)(F)F)cc1)c1ccc(Cl)cc1O	4 (≈ 1.26 µg/mL)		4 (≈ 1.26 µg/mL)		4 (≈ 1.26 µg/mL)	4 (≈ 1.26 µg/mL)	8 (≈ 2.53 µg/mL)		8 (≈ 2.53 µg/mL)	
